# Calls of active or inactive are those of the source. The rule behind the calls is not given here.
# How the values were obtained:
# [1] = biological target: T1, Multidrug resistance protein CDR1 (Candida albicans, UniProt P43071); experiment: Inhibition of GFP-tagged Candida albicans CDR1 expressed in Saccharomyces cerevisiae assessed as inhibition of R6G efflux
# Procedure, shortened: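 S. cerevisiae AD-CDR1 cells were grown 5 h, then de-energized 45 min in 5 mM deoxyglucose/5 mM dinitrophenol in glucose-free PBS. Compound (10–100 μM) was added 5 min before 10 μM R6G, and cells were loaded 40 min at 30°C. After washing, efflux was started with 2% glucose. Supernatant A527 was read at 40 min, with glucose-free controls. Means of three independent experiments.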
# [2] = biological target: T1, Multidrug resistance protein CDR1; experiment: Displacement of [125I]IAAP from GFP-tagged Candida albicans CDR1 expressed in Saccharomyces cerevisiae
# Procedure, shortened: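 Crude membranes (50 μg) from S. cerevisiae AD-CDR1 cells were preincubated with compound for 10 min at 37°C in 50 mM Tris-HCl pH 7.5. They were then given 3–6 nM [125I]IAAP for 5 min under subdued light and UV-crosslinked at 365 nm for 10 min at room temperature. Cdr1p was immunoprecipitated with anti-GFP, run on 7% Tris-acetate gel, and the band quantified by phosphorimager.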
# Saccharomyces cerevisiae [3] = experiment: Toxicity against CDR1-expressing Saccharomyces cerevisiae AD after 48 hrs by MTT assay
# Saccharomyces cerevisiae [4] = experiment: Toxicity against Candida albicans MDR1-expressing Saccharomyces cerevisiae AD1-8u after 48 hrs by MTT assay
# [5] = biological target: Multidrug resistance protein CDR1 (Candida albicans) (UniProt P43071); details: 100 uM
# Candida albicans [6] = experiment: Effect on CDR1 expression in Candida albicans at 100 uM by Western blot analysis; assay type: functional, organism-based
# Saccharomyces cerevisiae [7] = experiment: Toxicity against Saccharomyces cerevisiae AD1-8u after 48 hrs by MTT assay
# Saccharomyces cerevisiae [8] = experiment: Toxicity against CDR2-expressing Saccharomyces cerevisiae AD after 48 hrs by MTT assay
# Saccharomyces cerevisiae [9] = experiment: Toxicity against PDR5-expressing Saccharomyces cerevisiae AD after 48 hrs by MTT assay
# [10] = biological target: Multidrug resistance protein CDR1 (Candida albicans) (UniProt P43071); details: 100 uM; remark: listed apart in the source
# Candida albicans [11] = experiment: Antifungal activity against Candida albicans by checkerboard method in presence of itraconazole; assay type: functional
# Procedure, shortened: (§1)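 Checkerboard (CLSI method) on S. cerevisiae AD1-8u cells overexpressing GFP-tagged C. albicans Cdr1p (AD-CDR1). […] FIC = MIC in combination/MIC alone.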
# Candida albicans [12] = experiment: Antifungal activity against Candida albicans by checkerboard method in presence of miconazole; assay type: functional; procedure, shortened: as §1
# Candida albicans [13] = experiment: Antifungal activity against Candida albicans by checkerboard method in presence of ketoconazole; assay type: functional; procedure, shortened: as §1
# Candida albicans [14] = experiment: Antifungal activity against Candida albicans by checkerboard method in presence of R6G; assay type: functional; procedure, shortened: as §1
# [15] = test system: COc1cc(/C=C/C(=O)CC(=O)/C=C/c2ccc(O)c(OC)c2)ccc1O; details: Candida albicans
compound,measurement,setting,value
O=C(/C=C/c1ccc(O)cc1)CC(=O)/C=C/c1ccc(O)cc1 [BISDEMETHOXYCURCUMIN],IC50,[1],40 µM
COc1cc(/C=C/C(=O)CC(=O)/C=C/c2ccc(O)c(OC)c2)ccc1O [CURCUMIN],IC50,[2],14.2 µM
same,IC50,Saccharomyces cerevisiae [3],493 µM
same,IC50,Saccharomyces cerevisiae [4],455 µM
same,inhibition,[5],inactive
same,Activity,Candida albicans [6],inactive
same,IC50,Saccharomyces cerevisiae [7],422 µM
same,IC50,Saccharomyces cerevisiae [8],411 µM
same,IC50,Saccharomyces cerevisiae [9],498 µM
same,IC50,[1],40 µM
same,inhibition,[10],Active
COc1cc(/C=C/C(O)=C/C(=O)/C=C/c2ccc(O)cc2)ccc1O [DEMETHOXYCURCUMIN],IC50,[1],45 µM
CCC(C)n1ncn(-c2ccc(N3CCN(c4ccc(OCC5COC(Cn6cncn6)(c6ccc(Cl)cc6Cl)O5)cc4)CC3)cc2)c1=O (configuration not stated) [ITRACONAZOLE],FIC,Candida albicans [11],0.005
CC(=O)N1CCN(c2ccc(OCC3COC(Cn4ccnc4)(c4ccc(Cl)cc4Cl)O3)cc2)CC1 (configuration not stated) [KETOCONAZOLE],FIC,Candida albicans [12],0.005
same,FIC,Candida albicans [13],0.0054
CC/N=c1\cc2oc3cc(NCC)c(C)cc3c(-c3ccccc3C(=O)OCC)c-2cc1C.Cl [RHODAMINE 6G HYDROCHLORIDE],FIC,Candida albicans [14],0.0013
Multidrug resistance protein CDR1 (Candida albicans) (from UniProt P43071),Km,[15],5.87 µM

# From ChEMBL document CHEMBL1649543 (Antimicrob Agents Chemother, 2009)
